Laboratory results as given in ChEMBL document CHEMBL1134857, “The synthesis and biological evaluation of a novel series of antimicrobials of the oxazolidinone class” (Bioorg Med Chem Lett, 2002).
≈ marks a conversion by molar mass, not a printed value.

How the values were obtained:
[1] = test system: Staphylococcus aureus; experiment: Minimum inhibitory concentration measured against Staphylococcus aureus; format: functional
[2] = test system: Enterococcus faecium; experiment: Minimum inhibitory concentration measured against Enterococcus faecium; format: functional
[3] = test system: Staphylococcus epidermidis; experiment: Minimum inhibitory concentration measured against Staphylococcus epidermidis; format: functional
[4] = test system: Moraxella catarrhalis; experiment: Minimum inhibitory concentration measured against Moraxella catarrhalis; format: functional
[5] = test system: Streptococcus pneumoniae; experiment: Minimum inhibitory concentration measured against Streptococcus pneumoniae; format: functional
[6] = biological target: T1, Amine oxidase [flavin-containing] B (Rattus norvegicus, UniProt P19643); experiment: Inhibition of Monoamine oxidase B in rat primary hepatocytes; format: cell-based, Hepatocyte
T1 sequence (P19643 whole entry): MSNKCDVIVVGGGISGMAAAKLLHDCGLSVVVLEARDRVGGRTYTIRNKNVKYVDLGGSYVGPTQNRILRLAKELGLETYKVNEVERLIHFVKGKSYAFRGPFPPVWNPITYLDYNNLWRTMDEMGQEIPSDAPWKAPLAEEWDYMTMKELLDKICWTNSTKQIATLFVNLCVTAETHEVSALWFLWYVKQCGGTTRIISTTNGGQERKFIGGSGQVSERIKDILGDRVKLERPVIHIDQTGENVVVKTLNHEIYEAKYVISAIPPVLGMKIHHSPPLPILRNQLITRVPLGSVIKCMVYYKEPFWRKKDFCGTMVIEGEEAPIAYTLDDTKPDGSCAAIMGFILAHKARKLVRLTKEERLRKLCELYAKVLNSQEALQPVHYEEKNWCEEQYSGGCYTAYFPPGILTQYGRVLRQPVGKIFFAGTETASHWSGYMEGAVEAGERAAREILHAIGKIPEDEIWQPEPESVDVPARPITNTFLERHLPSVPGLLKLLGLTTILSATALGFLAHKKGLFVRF

[7] = species on record: Rattus norvegicus; experiment: Inhibition of mitochondrial protein synthesis (MPS) in rat heart mitochondria; format: functional
In short: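 Rat heart mitochondria were incubated at 1 mg/mL protein (Bradford) in buffer with translation components (ADP, amino acids). Incorporation of S35 methionine was followed for 1 h at 30 °C, then quenched with cold 5% TCA/5 mM methionine. Triplicate aliquots were filtered, washed and counted. Compounds were tested at 6–7 concentrations, ≤1% organic. IC50 came from the linear portion of the percent-of-control curve, as the mean of ≥2 experiments.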

SMILES | MIC [1] | MIC [2] | MIC [3] | MIC [4] | MIC [5] | IC50 [6] | IC50 [7]
CC(=O)NC[C@H]1CN(c2ccc(/C=C\F)c(F)c2)C(=O)O1 | 8 µg/mL (≈ 27 µM) | 8 µg/mL (≈ 27 µM) | 8 µg/mL (≈ 27 µM) | 32 µg/mL (≈ 108 µM) | 2 µg/mL (≈ 6.75 µM) | – | –
COc1ccc(C(C)C)cc1/C(Br)=C/c1ccc(N2C[C@H](CNC(C)=O)OC2=O)cc1F | > 128 µg/mL | > 128 µg/mL | > 128 µg/mL | 32 µg/mL (≈ 63.3 µM) | 64 µg/mL (≈ 127 µM) | – | –
CC(=O)NC[C@H]1CN(c2ccc(/C=C(\Br)c3cccc(C(N)=O)c3)c(F)c2)C(=O)O1 | 4 µg/mL (≈ 8.4 µM) | 2 µg/mL (≈ 4.2 µM) | 4 µg/mL (≈ 8.4 µM) | 16 µg/mL (≈ 33.6 µM) | 4 µg/mL (≈ 8.4 µM) | – | –
CC(=O)NC[C@H]1CN(c2ccc(/C=C(\Br)c3cccc(NC(C)=O)c3)c(F)c2)C(=O)O1 | 4 µg/mL (≈ 8.16 µM) | 2 µg/mL (≈ 4.08 µM) | 2 µg/mL (≈ 4.08 µM) | 64 µg/mL (≈ 131 µM) | 2 µg/mL (≈ 4.08 µM) | – | –
CC(=O)NC[C@H]1CN(c2ccc(/C=C/c3cncc(C#N)c3)c(F)c2)C(=O)O1 | 4 µg/mL (≈ 10.5 µM) | 2 µg/mL (≈ 5.26 µM) | 2 µg/mL (≈ 5.26 µM) | 16 µg/mL (≈ 42.1 µM) | 16 µg/mL (≈ 42.1 µM) | > 300 µM | 9.4 µM
CC(=O)NC[C@H]1CN(c2ccc(/C=C(\Br)c3ccco3)c(F)c2)C(=O)O1 | 1 µg/mL (≈ 2.36 µM) | 0.5 µg/mL (≈ 1.18 µM) | 0.25 µg/mL (≈ 0.591 µM) | 1 µg/mL (≈ 2.36 µM) | 0.5 µg/mL (≈ 1.18 µM) | – | –
CC(=O)NC[C@H]1CN(c2ccc(/C=C(\F)S(=O)(=O)c3ccccc3)c(F)c2)C(=O)O1 | 8 µg/mL (≈ 18.3 µM) | 8 µg/mL (≈ 18.3 µM) | 8 µg/mL (≈ 18.3 µM) | 64 µg/mL (≈ 147 µM) | 8 µg/mL (≈ 18.3 µM) | – | –
CC(=O)NC[C@H]1CN(c2ccc(/C=C(/F)c3cccnc3)c(F)c2)C(=O)O1 | 8 µg/mL (≈ 21.4 µM) | 4 µg/mL (≈ 10.7 µM) | 4 µg/mL (≈ 10.7 µM) | 32 µg/mL (≈ 85.7 µM) | 4 µg/mL (≈ 10.7 µM) | – | –
CC(=O)NC[C@H]1CN(c2ccc(/C=C(\F)c3cccc(C=O)c3)c(F)c2)C(=O)O1 | 1 µg/mL (≈ 2.5 µM) | 1 µg/mL (≈ 2.5 µM) | 0.5 µg/mL (≈ 1.25 µM) | 64 µg/mL (≈ 160 µM) | 4 µg/mL (≈ 9.99 µM) | > 300 µM | 9.9 µM
CC(=O)NC[C@H]1CN(c2ccc(/C=C(\F)c3cnc(N)nc3)c(F)c2)C(=O)O1 | 16 µg/mL (≈ 41.1 µM) | 8 µg/mL (≈ 20.5 µM) | 4 µg/mL (≈ 10.3 µM) | 32 µg/mL (≈ 82.2 µM) | 8 µg/mL (≈ 20.5 µM) | – | –
CC(=O)NC[C@H]1CN(c2ccc(/C=C(\Br)c3cccc(C(C)=O)c3)c(F)c2)C(=O)O1 | 2 µg/mL (≈ 4.21 µM) | 1 µg/mL (≈ 2.1 µM) | 1 µg/mL (≈ 2.1 µM) | 4 µg/mL (≈ 8.42 µM) | 1 µg/mL (≈ 2.1 µM) | – | –
CC(=O)NC[C@H]1CN(c2ccc(/C=C(\Br)c3cccc(C=O)c3)c(F)c2)C(=O)O1 | 0.5 µg/mL (≈ 1.08 µM) | 0.5 µg/mL (≈ 1.08 µM) | 0.25 µg/mL (≈ 0.542 µM) | 1 µg/mL (≈ 2.17 µM) | 1 µg/mL (≈ 2.17 µM) | > 300 µM | 33 µM
CC(=O)NC[C@H]1CN(c2ccc(/C=C(\Br)c3ccc(C(C)=O)s3)c(F)c2)C(=O)O1 | 1 µg/mL (≈ 2.08 µM) | 0.5 µg/mL (≈ 1.04 µM) | 0.5 µg/mL (≈ 1.04 µM) | 2 µg/mL (≈ 4.16 µM) | 0.5 µg/mL (≈ 1.04 µM) | – | –
CC(=O)NC[C@H]1CN(c2ccc(/C=C(\Br)c3c(C)oc[n+]3C)c(F)c2)C(=O)O1 | 32 µg/mL | 32 µg/mL | 16 µg/mL | 64 µg/mL | 8 µg/mL | 21 µM | 54 µM
CC(=O)NC[C@H]1CN(c2ccc(/C=C(\Br)c3ccncc3)c(F)c2)C(=O)O1 | 8 µg/mL (≈ 18.4 µM) | 1 µg/mL (≈ 2.3 µM) | 2 µg/mL (≈ 4.61 µM) | 16 µg/mL (≈ 36.8 µM) | 1 µg/mL (≈ 2.3 µM) | 186 µM | 14 µM
CC(=O)NC[C@H]1CN(c2ccc(/C=C(\Br)c3ccc(C(C)=O)cc3)c(F)c2)C(=O)O1 | 64 µg/mL (≈ 135 µM) | 32 µg/mL (≈ 67.3 µM) | 64 µg/mL (≈ 135 µM) | 128 µg/mL (≈ 269 µM) | 1 µg/mL (≈ 2.1 µM) | – | –
CC(=O)NC[C@H]1CN(c2ccc(/C=C(\F)c3nccs3)c(F)c2)C(=O)O1 | 2 µg/mL (≈ 5.27 µM) | 2 µg/mL (≈ 5.27 µM) | 2 µg/mL (≈ 5.27 µM) | 8 µg/mL (≈ 21.1 µM) | 2 µg/mL (≈ 5.27 µM) | < 9.4 µM | –
CC(=O)NC[C@H]1CN(c2ccc(/C=C(\Br)c3cccc(N)c3)c(F)c2)C(=O)O1 | 2 µg/mL (≈ 4.46 µM) | 2 µg/mL (≈ 4.46 µM) | 1 µg/mL (≈ 2.23 µM) | 8 µg/mL (≈ 17.8 µM) | 2 µg/mL (≈ 4.46 µM) | – | –
CC(=O)NC[C@H]1CN(c2ccc(/C=C(\Br)c3ccc(C#N)cc3)c(F)c2)C(=O)O1 | 4 µg/mL (≈ 8.73 µM) | 2 µg/mL (≈ 4.36 µM) | 1 µg/mL (≈ 2.18 µM) | > 128 µg/mL | 0.5 µg/mL (≈ 1.09 µM) | > 150 µM | 76 µM
CC(=O)NC[C@H]1CN(c2ccc(/C=C(\F)c3cccc(C(C)=O)c3)c(F)c2)C(=O)O1 | 0.5 µg/mL (≈ 1.21 µM) | 2 µg/mL (≈ 4.83 µM) | 1 µg/mL (≈ 2.41 µM) | > 128 µg/mL | 1 µg/mL (≈ 2.41 µM) | > 300 µM | 69 µM
CC(=O)NC[C@H]1CN(c2ccc(/C=C(\Br)c3cccnc3)c(F)c2)C(=O)O1 | 2 µg/mL (≈ 4.61 µM) | 2 µg/mL (≈ 4.61 µM) | 1 µg/mL (≈ 2.3 µM) | 8 µg/mL (≈ 18.4 µM) | 1 µg/mL (≈ 2.3 µM) | 121 µM | 12 µM
COc1ccncc1/C(Br)=C/c1ccc(N2C[C@H](CNC(C)=O)OC2=O)cc1F | 8 µg/mL (≈ 17.2 µM) | 2 µg/mL (≈ 4.31 µM) | 4 µg/mL (≈ 8.62 µM) | 32 µg/mL (≈ 68.9 µM) | 2 µg/mL (≈ 4.31 µM) | – | –
CC(=O)NC[C@H]1CN(c2ccc(/C=C(\F)c3cccc(C#N)c3)c(F)c2)C(=O)O1 | > 128 µg/mL | > 128 µg/mL | 128 µg/mL (≈ 322 µM) | > 128 µg/mL | 2 µg/mL (≈ 5.03 µM) | > 300 µM | > 300 µM
CC(=O)NC[C@H]1CN(c2ccc(/C=C(\F)c3cncnc3)c(F)c2)C(=O)O1 | 2 µg/mL (≈ 5.34 µM) | 2 µg/mL (≈ 5.34 µM) | 1 µg/mL (≈ 2.67 µM) | 4 µg/mL (≈ 10.7 µM) | 1 µg/mL (≈ 2.67 µM) | 475 µM | –
CC(=O)NC[C@H]1CN(c2ccc(/C=C(\F)c3cccnc3)c(F)c2)C(=O)O1 | 4 µg/mL (≈ 10.7 µM) | 1 µg/mL (≈ 2.68 µM) | 0.25 µg/mL (≈ 0.67 µM) | 8 µg/mL (≈ 21.4 µM) | 0.5 µg/mL (≈ 1.34 µM) | 98 µM | 1.6 µM
CC(=O)NC[C@H]1CN(c2ccc(/C=C(\Br)c3cccc(CO)c3)c(F)c2)C(=O)O1 | 2 µg/mL (≈ 4.32 µM) | 0.5 µg/mL (≈ 1.08 µM) | 1 µg/mL (≈ 2.16 µM) | 4 µg/mL (≈ 8.63 µM) | 1 µg/mL (≈ 2.16 µM) | > 150 µM | 8 µM
CC(=O)NC[C@H]1CN(c2ccc(/C=C(\Br)c3cncc(C#N)c3)c(F)c2)C(=O)O1 | 1 µg/mL (≈ 2.18 µM) | < 0.125 µg/mL | 0.25 µg/mL (≈ 0.544 µM) | 2 µg/mL (≈ 4.35 µM) | ≤ 0.125 µg/mL | > 300 µM | 1.3 µM
CC(=O)NC[C@H]1CN(c2ccc(/C=C(\Br)c3ccccc3)c(F)c2)C(=O)O1 | 16 µg/mL (≈ 36.9 µM) | 16 µg/mL (≈ 36.9 µM) | 16 µg/mL (≈ 36.9 µM) | 128 µg/mL (≈ 295 µM) | 2 µg/mL (≈ 4.62 µM) | < 9.4 µM | > 300 µM
